Converted amounts (≈) assume the structure as drawn.
Tests used:
[1] = Ratio of drug level in brain to plasma in Sprague-Dawley rat; assay type: ADME, cell-free; conditions: for Kp: Sprague-Dawley, brain and plasma, read-out: BPR
Procedure, shortened: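 Total brain-to-plasma ratio from in vivo Sprague-Dawley rat samples, compound given as 4 h constant-rate i.v. infusion to steady state.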

[2] = Ratio of unbound fraction in brain to plasma in Sprague-Dawley rat; assay type: ADME, cell-free
Procedure, shortened: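 Steady-state total brain/plasma ratio in Sprague-Dawley rats after 4 h constant-rate i.v. infusion, corrected by unbound fraction in brain (rat brain slices) and in plasma (equilibrium dialysis).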

[3] = (§1) Apparent permeability from apical to basolateral side in human Caco2 cells at pH 7.4; assay type: ADME, cell-based; conditions: Caco-2, pH 7.4
Procedure, shortened: (§2)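 Caco-2 monolayers at pH 7.4, apparent permeability measured for apical-to-basolateral transport.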

[4] = Lipophilicity, log D of the compound; conditions: octanol/water
Cannabinoid receptor 1 [5] = target: T1, Cannabinoid receptor 1 (Homo sapiens, UniProt P21554); experiment: Displacement of [3H]-CP55,940 from human CB1 receptor expressed in HEK293S cell membranes by scintillation counting analysis
Cannabinoid receptor 1 [6] = target: T1, Cannabinoid receptor 1; experiment: Agonist activity at human CB1 receptor expressed in HEK293S cell membranes after 1 hr by GTPgamma[35S] binding assay relative to WIN 55,212-2
Procedure, shortened: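 HEK293S membranes with cloned human CB1 (5 µg protein/well) in Hepes buffer pH 7.4, 100 mM NaCl, 5 mM MgCl2, 1 mM EDTA, 0.1% BSA, 15 µM GDP final. GTPγ[35S] added to start, 1 h at rt, filtered, counted. Basal from 8 wells; maximum from 8 wells with 10 µM reference agonist. Emax expressed as % of that reference. 10-point curves; mean of three experiments.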

Cannabinoid receptor 1 [7] = target: T1, Cannabinoid receptor 1; experiment: Agonist activity at human CB1 receptor expressed in HEK293S cell membranes after 1 hr by GTPgamma[35S] binding assay
Cannabinoid receptor 2 = Cannabinoid receptor 2 (Homo sapiens, UniProt P34972); experiment: Displacement of [3H]-CP55,940 from human CB2 receptor expressed in Sf9 cell membranes by scintillation counting analysis
Procedure, shortened: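 Membranes from Sf9 cells expressing cloned hCB2 (baculovirus) in 50 mM Tris, 2.5 mM EDTA, 5 mM MgCl2, 0.5 mg/mL fatty-acid-free BSA, pH 7.4. 60 min at rt, GF/B filtration, scintillation counting. 10-point curves; IC50 mean of three independent experiments.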

[8] = Solubility of the compound in Hank's balanced saline solution at pH 7.4 after 24 hrs by HPLC analysis; assay type: physicochemical
Procedure, shortened: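 Compound in DMSO added to Hanks balanced saline solution pH 7.4, shaken 24 h.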

[9] = target: Voltage-gated inwardly rectifying potassium channel KCNH2 (Homo sapiens, UniProt Q12809); experiment: Inhibition of human ERG expressed in CHO cells by patch clamp assay; assay type: cell-based
Procedure, shortened: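 Patch clamp (IonWorks) in CHO cells expressing hERG.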

[10] = Clearance in Sprague-Dawley rat at 2 umol/kg, iv; assay type: ADME, organism-based; conditions: in vivo
Procedure, shortened: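 Sprague-Dawley rats given 2 µmol/kg i.v.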

[11] = Oral bioavailability in Sprague-Dawley rat at 10 umol/kg; assay type: ADME, organism-based; conditions: in vivo
Procedure, shortened: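 Sprague-Dawley rats given 10 µmol/kg p.o., with i.v. reference dose of 2 µmol/kg.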

Cytochrome P450 2C9 = Cytochrome P450 2C9 (Homo sapiens, UniProt P11712); experiment: Inhibition of human recombinant CYP2C9 expressed in Escherichia coli cells; assay type: ADME
Cytochrome P450 3A4 = Cytochrome P450 3A4 (Homo sapiens, UniProt P08684); experiment: Inhibition of human recombinant CYP3A4 expressed in Escherichia coli cells; assay type: ADME
Caco-2 = experiment: as §1; assay type: ADME, cell-based; conditions: Caco-2, pH 7.4; procedure, shortened: as §2

T1 sequence (P21554 whole entry): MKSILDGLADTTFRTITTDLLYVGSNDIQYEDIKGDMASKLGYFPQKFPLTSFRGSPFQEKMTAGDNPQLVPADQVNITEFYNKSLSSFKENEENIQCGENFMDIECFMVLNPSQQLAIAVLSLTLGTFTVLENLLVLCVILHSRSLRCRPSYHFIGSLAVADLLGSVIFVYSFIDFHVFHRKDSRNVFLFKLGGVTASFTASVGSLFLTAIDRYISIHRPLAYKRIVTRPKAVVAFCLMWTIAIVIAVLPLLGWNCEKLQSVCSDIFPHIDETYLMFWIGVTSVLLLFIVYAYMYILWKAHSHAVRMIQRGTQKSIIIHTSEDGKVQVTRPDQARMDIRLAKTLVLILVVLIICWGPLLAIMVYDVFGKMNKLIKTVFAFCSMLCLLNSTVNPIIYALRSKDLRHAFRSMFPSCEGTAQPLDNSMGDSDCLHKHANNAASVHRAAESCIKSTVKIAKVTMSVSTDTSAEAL
Sequence of Cannabinoid receptor 2 (P34972 whole entry): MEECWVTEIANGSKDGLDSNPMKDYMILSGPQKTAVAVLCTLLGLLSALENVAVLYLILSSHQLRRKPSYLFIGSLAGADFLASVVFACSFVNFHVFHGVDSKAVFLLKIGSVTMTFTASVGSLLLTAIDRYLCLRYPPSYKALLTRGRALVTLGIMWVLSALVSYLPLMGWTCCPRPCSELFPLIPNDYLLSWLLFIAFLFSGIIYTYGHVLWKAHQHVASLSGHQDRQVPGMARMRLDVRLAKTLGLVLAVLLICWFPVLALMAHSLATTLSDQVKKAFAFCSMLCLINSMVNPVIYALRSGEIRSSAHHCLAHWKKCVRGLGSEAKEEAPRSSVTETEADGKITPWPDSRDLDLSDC
Sequence of Cytochrome P450 3A4 (P08684 whole entry): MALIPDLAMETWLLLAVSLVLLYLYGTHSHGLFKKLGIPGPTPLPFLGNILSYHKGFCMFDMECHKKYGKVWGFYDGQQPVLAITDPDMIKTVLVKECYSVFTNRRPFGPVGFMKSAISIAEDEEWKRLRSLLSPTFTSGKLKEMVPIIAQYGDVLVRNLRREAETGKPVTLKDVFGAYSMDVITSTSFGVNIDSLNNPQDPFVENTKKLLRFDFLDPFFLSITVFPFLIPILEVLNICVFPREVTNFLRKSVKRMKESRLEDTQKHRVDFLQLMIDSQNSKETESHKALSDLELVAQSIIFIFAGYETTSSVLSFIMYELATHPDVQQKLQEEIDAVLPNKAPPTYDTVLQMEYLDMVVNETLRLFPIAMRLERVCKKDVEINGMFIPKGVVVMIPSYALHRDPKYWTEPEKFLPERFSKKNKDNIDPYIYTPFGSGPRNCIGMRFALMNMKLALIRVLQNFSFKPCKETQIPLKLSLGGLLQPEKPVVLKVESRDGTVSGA
Sequence of Cytochrome P450 2C9 (P11712 whole entry): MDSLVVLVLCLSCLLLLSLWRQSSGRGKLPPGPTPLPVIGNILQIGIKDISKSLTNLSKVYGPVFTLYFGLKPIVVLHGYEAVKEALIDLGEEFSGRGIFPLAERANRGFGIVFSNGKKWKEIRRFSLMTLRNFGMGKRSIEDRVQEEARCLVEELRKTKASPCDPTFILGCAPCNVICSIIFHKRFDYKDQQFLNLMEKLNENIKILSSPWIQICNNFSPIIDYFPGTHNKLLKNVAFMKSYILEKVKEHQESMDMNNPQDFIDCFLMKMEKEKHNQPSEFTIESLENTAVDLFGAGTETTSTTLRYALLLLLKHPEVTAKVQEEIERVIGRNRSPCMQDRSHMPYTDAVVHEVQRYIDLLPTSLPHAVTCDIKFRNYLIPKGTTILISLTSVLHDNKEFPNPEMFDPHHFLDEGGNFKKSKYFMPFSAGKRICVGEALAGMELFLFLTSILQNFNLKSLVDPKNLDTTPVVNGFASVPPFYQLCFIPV
Sequence of Voltage-gated inwardly rectifying potassium channel KCNH2 (Q12809 whole entry): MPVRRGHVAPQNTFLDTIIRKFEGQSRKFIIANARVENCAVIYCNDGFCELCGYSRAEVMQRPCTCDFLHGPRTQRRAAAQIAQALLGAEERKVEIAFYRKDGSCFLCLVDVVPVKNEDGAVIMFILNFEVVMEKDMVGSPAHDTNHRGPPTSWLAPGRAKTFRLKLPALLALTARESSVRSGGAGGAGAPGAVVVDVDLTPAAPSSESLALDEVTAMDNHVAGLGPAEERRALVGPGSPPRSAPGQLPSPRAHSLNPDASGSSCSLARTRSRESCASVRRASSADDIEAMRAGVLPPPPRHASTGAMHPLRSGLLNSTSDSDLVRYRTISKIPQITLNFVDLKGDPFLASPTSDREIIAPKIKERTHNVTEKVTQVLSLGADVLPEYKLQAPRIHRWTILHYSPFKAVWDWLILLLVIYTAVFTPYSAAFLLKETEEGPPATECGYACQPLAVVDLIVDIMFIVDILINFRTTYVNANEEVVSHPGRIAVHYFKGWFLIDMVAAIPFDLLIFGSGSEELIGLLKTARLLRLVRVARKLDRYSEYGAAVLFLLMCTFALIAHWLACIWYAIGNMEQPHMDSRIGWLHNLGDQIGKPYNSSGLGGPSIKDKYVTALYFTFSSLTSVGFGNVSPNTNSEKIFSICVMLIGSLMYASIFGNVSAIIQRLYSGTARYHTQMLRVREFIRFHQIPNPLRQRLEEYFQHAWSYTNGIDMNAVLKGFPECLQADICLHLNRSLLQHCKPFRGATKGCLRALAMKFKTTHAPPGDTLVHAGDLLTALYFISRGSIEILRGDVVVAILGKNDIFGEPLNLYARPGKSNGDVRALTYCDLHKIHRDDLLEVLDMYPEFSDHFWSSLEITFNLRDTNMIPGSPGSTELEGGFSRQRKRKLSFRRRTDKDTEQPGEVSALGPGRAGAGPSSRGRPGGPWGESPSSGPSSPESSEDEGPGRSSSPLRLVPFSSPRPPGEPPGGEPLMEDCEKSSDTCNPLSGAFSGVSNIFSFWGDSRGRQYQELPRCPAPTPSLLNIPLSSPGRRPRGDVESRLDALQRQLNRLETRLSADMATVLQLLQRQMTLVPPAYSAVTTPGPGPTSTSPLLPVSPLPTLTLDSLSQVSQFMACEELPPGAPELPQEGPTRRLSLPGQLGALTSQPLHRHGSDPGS

SMILES | logD [4] | IC50 (Cannabinoid receptor 1 [5]) | Emax (Cannabinoid receptor 1 [6]) | EC50 (Cannabinoid receptor 1 [7]) | IC50 (Cannabinoid receptor 2) | further results
C[S@@+]([O-])Cc1ccc(C(=O)Nc2cccnc2C(=O)NCC2CCOCC2)c2ccccc12 | 2.9 | 0.021 µM | 100% | 0.031 µM | – | Kp [1]: 0.031; BPR [2]: 0.03; Papp A→B [3]: 26 ×10⁻⁶ cm/s
C[S+]([O-])Cc1ccc(C(=O)Nc2nccnc2C(=O)NCC2CCC2)c2ccccc12 (single isomer, unassigned) [listing 1 of 2 here] | – | – | 110% | – | – | –
O=C(NCC1CCCCC1)c1ncccc1NC(=O)c1cccc2ccccc12 | 8.1 | 0.01 µM | 110% | 0.024 µM | 0.11 µM | –
O=C(Nc1cccnc1C(=O)NCC1CCOCC1)c1cccc2c1OCCO2 | 3.8 | 1.2 µM | – | – | 5.7 µM | –
C[S+]([O-])Cc1ccc(C(=O)Nc2cccnc2C(=O)NCC2CCOCC2)c2ccccc12 (centres undefined) | 2.8 | 0.049 µM | 110% | 0.087 µM | 2.5 µM | Kp [1]: 0.018; BPR [2]: 0.01; Papp A→B [3]: 23 ×10⁻⁶ cm/s; solubility at 24 h [8]: 79 µM (≈ 36.8 µg/mL); IC50 [9]: > 32 µM; clearance [10]: 14 mL/min/kg; bioavailability [11]: 31%; IC50 (Cytochrome P450 2C9): 19 µM; IC50 (Cytochrome P450 3A4): > 20 µM
C[S@+]([O-])Cc1ccc(C(=O)Nc2cccnc2C(=O)NCC2CCOCC2)c2ccccc12 | 2.9 | 0.6 µM | – | – | – | Papp A→B [3]: 0.61 ×10⁻⁶ cm/s
O=C(NCC1CCC1)c1ncccc1NC(=O)c1ccnc2ccccc12 | – | 0.028 µM | 94% | 0.079 µM | 0.082 µM | –
O=C(NCC1CCC1)c1ncccc1NC(=O)c1ccc(Cn2cccc2)c2ccccc12 | – | – | 82% | 0.17 µM | 0.34 µM | –
O=C(NCC1CCC1)c1ncccc1NC(=O)c1cccc2cnccc12 | 5.1 | 0.22 µM | – | – | 0.038 µM | –
O=C(NCC1CCCCC1)c1cnccc1NC(=O)c1cccc2ccccc12 | 6.1 | 1.4 µM | – | – | 9 µM | –
CN(C)Cc1ccc(C(=O)Nc2cccnc2C(=O)NCC2CCC2)c2ccccc12 | – | – | 100% | 0.18 µM | 0.19 µM | –
COCc1ccc(C(=O)Nc2cccnc2C(=O)NCC2CCC2)c2ccccc12 | – | – | 110% | 0.0059 µM | 0.019 µM | –
COc1ccc(NC(=O)c2ccnc3ccccc23)c(C(=O)NCC2CCC2)n1 | 5.9 | 15 µM | 51% | 0.016 µM | 0.1 µM | –
O=C(NCC1CCCCC1)c1ccncc1NC(=O)c1cccc2ccccc12 | 5.5 | 3.6 µM | – | – | > 8.9 µM | –
O=C(NCC1CCC1)c1nc(OCCOCCO)ccc1NC(=O)c1ccnc2ccccc12 | 4.1 | 10 µM | 130% | 0.014 µM | 1.2 µM | –
O=C(NCC1CCC1)c1ncccc1NC(=O)c1cccc2cccnc12 | 5.5 | 0.32 µM | – | – | 0.36 µM | –
O=C(NCC1CCCCC1)c1cc(Cl)ccc1NC(=O)c1cccc2ccccc12 | 7.8 | 0.16 µM | 77% | 0.26 µM | 1.8 µM | –

SMILES | logD [4] | IC50 (Cannabinoid receptor 1 [5]) | Emax (Cannabinoid receptor 1 [6]) | EC50 (Cannabinoid receptor 1 [7]) | IC50 (Cannabinoid receptor 2) | further results
CS(=O)(=O)Cc1ccc(C(=O)Nc2cccnc2C(=O)NCC2CCC2)c2ccccc12 | – | 240 µM | 77% | 0.26 µM | – | –
O=C(NCC1CCC1)c1ncccc1NC(=O)c1cccc2ccccc12 | – | 0.0061 µM | 110% | 0.023 µM | 0.026 µM | –
O=C(NCC1CCC1)c1ncccc1NC(=O)c1ccc(Cn2cccn2)c2ccccc12 | 6.2 | 13 µM | 93% | 0.023 µM | 0.069 µM | –
COc1ccc(NC(=O)c2ccc(Cn3ccnn3)c3ccccc23)c(C(=O)NCC2CCC2)n1 | 5.7 | 0.00097 µM | 54% | 0.0013 µM | – | Kp [1]: 0.31; BPR [2]: 0.093; Papp A→B [3]: 0.96 ×10⁻⁶ cm/s
O=C(NCC1CCCCC1)c1cccnc1NC(=O)c1cccc2ccccc12 | 4.7 | > 10 µM | – | – | > 10 µM | –
C[S+]([O-])Cc1ccc(C(=O)Nc2nccnc2C(=O)NCC2CCC2)c2ccccc12 (stereo in doubt; 18f) [listing 1 of 2 here] | – | 0.047 µM | – | 0.12 µM | 0.3 µM | BPR ([1]; brain): 0.022; BPR [2]: 0.03; Papp (Caco-2): 20 ×10⁻⁶ cm/s; solubility at 24 h [8]: 87 µM (≈ 38 µg/mL); IC50 [9]: 17 µM; clearance [10]: 26 mL/min/kg; bioavailability [11]: 52%; IC50 (Cytochrome P450 2C9): > 20 µM; IC50 (Cytochrome P450 3A4): > 20 µM
O=C(NCC1CCC1)c1ncccc1NC(=O)c1ccc(Cn2ccnn2)c2ccccc12 | 5.3 | 0.71 µM | 110% | 0.0014 µM | 0.065 µM | –
C[S+]([O-])Cc1ccc(C(=O)Nc2nccnc2C(=O)NCC2CCC2)c2ccccc12 (single isomer, unassigned) [listing 2 of 2 here] | 2.7 | 0.037 µM | – | 0.032 µM | – | Kp [1]: 0.02; BPR [2]: 0.011; Papp (Caco-2): 9 ×10⁻⁶ cm/s
O=C(NCC1CCCCC1)c1nccnc1NC(=O)c1cccc2ccccc12 | – | 0.091 µM | 120% | 0.48 µM | 1.4 µM | –
O=C(NCC1CCC1)c1ncccc1NC(=O)c1ccc(Cn2ccnc2)c2ccccc12 | – | – | 100% | 0.04 µM | 0.33 µM | –
C[S+]([O-])Cc1ccc(C(=O)Nc2cccnc2C(=O)NCC2CCC2)c2ccccc12 (centres undefined) | 4.6 | 7 µM | 110% | 0.0059 µM | – | –
O=C(NCC1CCOCC1)c1ncccc1NC(=O)c1cccc2nccnc12 | 2.5 | > 9.9 µM | – | – | > 10 µM | –
O=C(Nc1cccnc1C(=O)NCC1CCOCC1)c1ccc2ncsc2c1 | 3.5 | > 6.7 µM | – | – | > 10 µM | –
C[S+]([O-])Cc1ccc(C(=O)Nc2nccnc2C(=O)NCC2CCC2)c2ccccc12 (stereo in doubt; 18f) [listing 2 of 2 here] | – | – | 120% | – | – | –
O=C(NCC1CCOCC1)c1ncccc1NC(=O)c1cccc2ccccc12 | 5.1 | 0.031 µM | 110% | 0.081 µM | 0.26 µM | Kp [1]: 3
O=C(NCC1CCC1)c1nc(OCCO)ccc1NC(=O)c1ccnc2ccccc12 | 4 | 73 µM | 51% | 0.12 µM | 2.5 µM | –
O=C(NCC1CCOCC1)c1ncccc1NC(=O)c1ccc(C(=O)O)c2ccccc12 | – | > 10000 µM | – | – | > 10 µM | –

— ChEMBL document CHEMBL2311293, “Discovery of agonists of cannabinoid receptor 1 with restricted central nervous system penetration aimed for treatment of gastroesophageal reflux disease” (J Med Chem, 2013)
